# MPTP inh – blocks calcium-induced mitochondrial swelling; isolated mouse mitochondria, Ca2+ swelling absorbance, 30 min; inhibition, % at 10 µM; actives 1.4% (n = 360,000);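 active = inhibition of 50% or more, scaled per plate between neutral and stimulator controls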;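 note: 0% = DMSO wells given calcium and 100% = 1 mM EGTA wells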
# UPR CHOP act – activators of apoptotic arm of unfolded protein response (CHOP); CHO-CHOP luciferase reporter, UPR activation, luminescence; percent of tunicamycin response over DMSO baseline; activation, % at 10 µM; actives 0.34% (n = 330,000);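 active = at 10 µM dose, activation of 40% or more, normalized to positive control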;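 note: 100% = tunicamycin at 10 µg/mL and 0% = DMSO alone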
#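 Assay system: CHO-CHOP cells, stable luciferase reporter of PERK-eIF2a-CHOP signalling / Buffer or medium: F12 plus 10% serum / Compound dosing: one dose, 10 µM in 0.5% DMSO / Times: 6 h compound treatment, 37 °C / Technique: luciferase luminescence / Read-out: % reporter activation, DMSO baseline versus tunicamycin full activation / Benchmarks: tunicamycin and DMSO controls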
# UPR XBP1 act – adaptive UPR (XBP1) activation; AID 463104; activation, % at 20 µM; CHO-XBP1 luciferase reporter, IRE1-XBP1 UPR activation, luminescence; percent of tunicamycin response, DMSO as zero; actives 0.33% (n = 330,000);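 active = versus positive control, 20 µM dose yields 30% or more activation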;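 note: 100% = tunicamycin at 10 µg/mL and 0% = DMSO only wells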
#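 Assay system: CHO-XBP1 luciferase reporter cells; Schedule: 6 h treatment, 37 °C; Detection: glow luminescence from Steady-Glo reagent; Benchmarks: high control tunicamycin 10 µg/mL final, low control DMSO vehicle only.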
# NR3A LBD binder – modulates the human NR3A ligand-binding domain; actives 2.5% (n = 340,000); NR3A LBD differential scanning fluorimetry, Tm shift; 0% = protein alone, 100% = glycine-bound protein; Tm shift relative to glycine control, % at 25 µM; AID 1259313;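 active = melting temperature shift of at least 10% of the positive control shift, at one fixed dose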
# CHOP inh – CHOP inhibition in unfolded protein response; inhibition, % at 10 µM; actives 3.8% (n = 220,000); CHO-K1 CHOP-promoter luciferase, tunicamycin-induced, 15-18 h;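 active = compounds that reduced the stress-induced luciferase reporter signal by more than about 70% of percent inhibition, limit read from the data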;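 note: 0% = tunicamycin plus vehicle and 100% = wells without tunicamycin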
# aDG glyco up – alpha-DG glycosylation activation. Pro5-aDG cells, alpha-DG glycosylation AlphaScreen (IIH6); 0% Pro5, 100% B10-LARGE cell signal. activation, % at 10 µM. actives 0.22% (n = 360,000);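 active = activation of at least 8% versus controls, or a plate z-score of at least 8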;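 note: Pro5 are CHO cells carrying HIG-tagged alpha-DG that lacks glycosylation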
# CHOP confirm – confirmation of CHOP induction inhibitors; actives 45% (n = 2,100); shares compounds with CHOP inh; AID 504437; CHO-CHOP promoter luciferase reporter, tunicamycin-induced, luminescence; inhibition, % at 10 µM;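 active = mean of three repeat readings of reporter signal inhibition above a set limit, cut at about 70% in these data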;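 note: 0% = tunicamycin plus vehicle and 100% = wells lacking tunicamycin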
# CHOP UPR conf – apoptotic UPR (CHOP) activation, confirmed. shares compounds with UPR CHOP act. CHO-CHOP cells, CHOP-luciferase reporter luminescence; percent of tunicamycin response, DMSO as zero. activation, % at 10 µM. actives 64% (n = 1,000); in the data active = activation above about 33%;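 note: 0% = DMSO wells and 100% = tunicamycin 10 µg/mL wells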
# MPTP counter – membrane potential counter-screen of mitochondrial pore inhibitors; actives 78% (n = 5,000); shares compounds with MPTP inh; inhibition, % at 10 µM; AID 624504; isolated mitochondria, Rhodamine 123 fluorescence; in the data active = inhibition above about 22%;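 note: 0% = DMSO vehicle and 100% = positive control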
# MPTP swell DR – dose response confirmation of mitochondrial permeability transition pore inhibitors | actives 58% (n = 780) | isolated mitochondria swelling, absorbance | shares compounds with MPTP inh | AID 651561 | IC50, µM; in the data active = IC50 below about 20 µM
# MPTP cs DR – counter-screen for mitochondrial permeability transition pore inhibitors, dose response. shares compounds with MPTP inh. isolated mitochondria counterscreen, fluorescence read-out. IC50, µM. actives 49% (n = 780). AID 651564; in the data active = IC50 below about 80 µM
# Starred values were filed as active, the others as inactive; . = no result given. In the library only some 5.6% were active in any assay of this set; here they are far more common.
SMILES,MPTP inh,UPR CHOP act,UPR XBP1 act,NR3A LBD binder,CHOP inh,aDG glyco up,CHOP confirm,MPTP counter,others
CC1CCCN(C(=O)N2c3ccccc3Sc3ccccc32)C1 (stereo not given),-1,0,0,2,1,0,.,.,
Fc1ccc(-c2nn(-c3ccccc3)cc2CNCc2ccccc2)cc1,91*,1,-4,-8,101*,1,123*,-10,MPTP swell DR=4.7*;MPTP cs DR=43*
COc1ccc2nc(-c3ccccc3)[nH]c(=O)c2c1,-1,.,.,-2,.,0,.,.,
O=[N+]([O-])c1cc(S(=O)(=O)C(F)(F)F)ccc1Sc1nc2ccccc2[nH]1,57*,43*,-9,-3,108*,-1,124*,91*,CHOP UPR conf=5
Cc1nnc(SCC(=O)NC(C)(C)C)n1NCc1c(F)cccc1Cl,0,-1,-2,1,-4,0,.,.,
O=C1CCC2(CCCC2)c2ccccc21,1,.,.,.,.,0,.,.,
O=S(=O)(NCC(Nc1ccc(Cl)cc1)c1ccccc1)c1ccccc1 (stereo not given),75*,-1,-3,23*,99*,0,22,87*,
O=[N+]([O-])c1cc2ccccc2c(O)c1O,0,.,.,.,.,0,.,.,
Cn1nnnc1SC(C(=O)Nc1ccc(F)cc1)c1ccccc1 (stereo not given),-1,1,-2,-2,6,0,.,.,
C=C(C)COc1ccc(-c2nc(N)ncc2-c2ccc(OC)c(OC)c2)c(O)c1,-1,0,1,1,.,0,.,.,
CCc1nnc(NS(=O)(=O)c2ccc(NC(=S)NC(=O)/C=C/c3ccc(C(C)C)cc3)cc2)s1,66*,7,-1,15*,105*,0,118*,42*,
COc1ccc(OCc2nnc(NC(=O)Nc3ccc(F)cc3)s2)cc1,74*,-1,-2,-3,101*,0,0,82*,
CCc1ccc(-c2cc(C(=O)N3N=C(C(F)F)CC3(O)C(F)F)c3ccccc3n2)cc1 (stereo not given),84*,8,9,22*,110*,0,113*,83*,
COc1ccc(-c2nn(-c3ccccc3)cc2/C=N/O)cc1,0,1,-2,-1,.,0,.,.,
c1cc2c(cc1C1CCCCC1)c1c3n2CCCNC3CCC1 (stereo not given),80*,32,8,0,.,-1,-44,-29,
CSc1ccc(CNc2ccc(C)cc2)cc1,3,3,1,4,42,0,.,.,
Clc1ccc2c(N/N=C/c3ccccc3Br)ccnc2c1,57*,13,13,4,100*,0,77*,99*,
CC(C)[C@@H]1Cc2[nH]n(C)c(=O)c2[C@H](c2ccc(F)cc2)O1,0,.,.,.,.,0,.,.,
O=C1CCCC2=C1C(c1cccs1)n1nc(SCc3ccccc3F)nc1N2 (stereo not given),0,6,3,7,17,0,.,.,
CN(C)c1ccc(/C=C/c2ccc3c4ccccc4ccc3[n+]2-c2ccccc2)cc1,154*,.,.,5,108*,-1,123*,77*,
Cc1c(C(=O)Nc2ccccc2)c2ccc(C(F)(F)F)cc2n1O,50,2,-3,0,.,0,.,.,
COC(=O)CS(=O)(=O)c1nnc([C@H](Cc2ccccc2)NC(=O)OC(C)(C)C)o1,98*,-10,-11,0,111*,-1,94*,1,
CC(C)Cn1c(N)c(C(=O)COC(=O)CC23CC4CC(CC(C4)C2)C3)c(=O)n(C)c1=O,81*,4,2,2,98*,4,90*,116*,
CC(C)(C)c1ccc(OCCNC(=S)Nc2ccccc2)cc1,92*,0,2,7,104*,1,72*,89*,
COc1ccccc1NS(=O)(=O)c1cccc(NC(=O)Nc2cccc(Cl)c2)c1,81*,1,5,23*,101*,5,51,76*,
SMILES,MPTP inh,UPR CHOP act,UPR XBP1 act,NR3A LBD binder,CHOP inh,aDG glyco up,CHOP confirm,MPTP counter,others
O=C(Nc1ccccc1)Nc1cc(OCC(F)(F)F)cc(OCC(F)(F)F)c1,77*,.,.,41*,107*,0,126*,63*,
O=C(Nc1nc(-c2ccccc2)cs1)c1cccs1,-4,5,7,1,49,0,.,.,
Cc1ccc(/C=N/N2C(=S)SC(C)(C)C2N(O)C(=O)Nc2ccc([N+](=O)[O-])cc2)cc1 (stereo not given),91*,3,6,12*,103*,0,78*,87*,
N#CC1=C(N)N2C(=C(C#N)C1c1cccc(Br)c1)Nc1ccccc12 (stereo not given),86*,1,14,24*,101*,0,105*,55*,
CCCCCCCCCCCCCCCCn1cc[n+](C)c1,58*,23,3,-359,81*,0,115*,99*,
O=C(COC(=O)Cc1c(Cl)cccc1Cl)Nc1ccc(OC(F)(F)F)cc1,66*,1,-2,8,109*,0,86*,73*,
Cc1cc(=O)n(C(C)Cc2ccccc2)n1C(C)Cc1ccccc1 (stereo not given),-2,.,.,1,.,0,.,.,
CN(C)S(=O)(=O)c1ccc(Cl)c(NC(=O)COC(=O)/C=C/c2ccco2)c1,12,1,-2,-2,-18,0,.,.,
CSc1cccc(NC(=O)/C=C/c2ccco2)c1,0,6,8,-6,-7,0,.,.,
COc1cc(/C=N/Nc2nc3ccccc3s2)ccc1OC(=O)c1ccccc1F,1,6,8,-11,40,0,.,.,
COC(=O)c1ccc(NC(=O)CSc2nncn2C)cc1,-2,2,2,8,-15,0,.,.,
